We go through 17 compounds from ChEMBL document CHEMBL4699548, “Ultrasound assisted synthesis of tetrazole based pyrazolines and isoxazolines as potent anticancer agents via inhibition of tubulin polymerization” (Bioorg Med Chem Lett, 2020).

Calls of active or inactive are those of the source. No cut-off for these calls is given here.

The subject of assay [1] is MCF7. Briefly: Cytotoxicity against human MCF7 cells assessed as reduction in cell viability by MTT assay. Type of assay: functional, cell-based. On the technique in general: Formazan colour is commonly taken as a measure of viable cells.
For assay [2], the system named is A549. Briefly: Cytotoxicity against human A549 cells assessed as reduction in cell viability by MTT assay. Type of assay: functional, cell-based.
The test system of assay [3] is HepG2. Put plainly: Cytotoxicity against human HepG2 cells assessed as reduction in cell viability by MTT assay. The class given is functional, cell-based.
Assay [4] deals with Tubulin. Put plainly: Inhibition of tubulin polymerization in human A549 cells assessed as decrease in polymerized fraction of tubulin content after 48 hrs by western blot analysis. Type of assay: cell-based. The procedure, abridged: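 A549 cells exposed to test agents at 1 μM for 48 h. Soluble and polymerized tubulin fractions were collected separately and tubulin levels in each were detected by western blot.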
A general note: Immunoblotting shows a protein as a band on a membrane.

Assay [5] addresses T1, Tubulin (Homo sapiens) (UniProt P68371+Q9H4B7+P0DPH7+P68366+Q13509+Q71U36+P04350+Q3ZCM7+P07437+P68363+Q9BQE3+Q6PEY2+Q13885+Q9BVA1+Q9BUF5). Briefly: Inhibition of tubulin polymerization in human A549 cells assessed as decrease in polymerized fraction of tubulin content at 1 uM after 48 hrs by Western blot analysis relative to control. Type of assay: cell-based. Summed up:
(§1)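 A549 cells exposed to test agents at 1 μM for 48 h. Combretastatin A-4 (1 μM) run in parallel as positive control and DMSO as negative control. Soluble and polymerized tubulin fractions were collected separately and tubulin levels in each were detected by western blot.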

In assay [6] the target is T1, Tubulin (Homo sapiens). Briefly: Inhibition of tubulin polymerization in human A549 cells assessed as increase in soluble fraction of tubulin at 1 uM measured after 48 hrs by western blot analysis. The class given is cell-based. The procedure, abridged: as §1

For the compound `COc1ccc(/C=C\c2cc(OC)c(OC)c(OC)c2)cc1O` [COMBRETASTATIN A4], the concentration for half-maximal inhibition (IC50) is 0.04 µM in assay [1], 0.05 µM in assay [2] and 0.009 µM in assay [3].
Taken in the same sequence, the figures for `COc1ccc(C2CC(c3ccc(OCc4nnn[nH]4)c(OC)c3)=NO2)cc1OC` (configuration not stated) were 25 µM, 12.5 µM and 3.12 µM.
For the compound `COc1cc(C2=NNC(c3ccccc3)C2)ccc1OCc1nnn[nH]1` (configuration not stated), the figures for the IC50 in assay [1], in assay [2] and in assay [3] were 3.16 µM, 2.98 µM and 3.15 µM, respectively.
For `COc1cc(C2=NOC(c3ccc(C)cc3)C2)ccc1OCc1nnn[nH]1` (configuration not stated) the same measures were 12.5 µM, 0.78 µM and 6.25 µM.
For `COc1cc(C2=NOC(c3ccc(F)cc3)C2)ccc1OCc1nnn[nH]1` (configuration not stated), the IC50 in assay [1], in assay [2] and in assay [3] was 3.12 µM throughout.
In the case of `COc1ccc(C2CC(c3ccc(OCc4nnn[nH]4)c(OC)c3)=NN2)cc1OC` (configuration not stated), the IC50 in assay [1] came to 2.94 µM; in assay [2], 2.82 µM; in assay [3], 3.06 µM.
With `COc1cc(C2=NNC(c3ccc(F)cc3)C2)ccc1OCc1nnn[nH]1` (configuration not stated), the IC50 stood at 0.92 µM in assay [1], 0.94 µM in assay [2], 0.85 µM in assay [3] and 2.16 µM in assay [4]. Further, the inhibition in assay [5] came to 65.4%. The inhibition result in assay [6] is “Active”.
Turning to `COc1cc(C2=NOC(c3ccc(O)cc3)C2)ccc1OCc1nnn[nH]1` (configuration not stated), the half-maximal inhibitory concentration (IC50) turned out to be 25 µM in assay [1], 3.12 µM in assay [2] and 6.25 µM in assay [3].
With `COc1ccc(C2CC(c3ccc(OCc4nnn[nH]4)c(OC)c3)=NO2)cc1` (configuration not stated), the results for the concentration for half-maximal inhibition (IC50) in assay [1], in assay [2] and in assay [3] were 12.5 µM, 6.25 µM and 12.5 µM, respectively.
As to `COc1cc(C2=NNC(c3cccc(O)c3)C2)ccc1OCc1nnn[nH]1` (configuration not stated), the IC50 in assay [1] is 2.16 µM; in assay [2] it was 2.24 µM; in assay [3], 2.88 µM.
For the compound `COc1cc(C2=NNC(c3ccc(C)cc3)C2)ccc1OCc1nnn[nH]1` (configuration not stated), the values for the IC50 in assay [1], in assay [2] and in assay [3] were 1.76 µM, 0.99 µM and 1.08 µM, respectively.
Taken in the same sequence, the figures for `COc1cc(C2=NOC(c3ccc(Cl)cc3)C2)ccc1OCc1nnn[nH]1` (configuration not stated) were 6.25 µM, 6.25 µM and 12.5 µM.
Regarding `COc1cc(C2=NNC(c3ccc(O)cc3)C2)ccc1OCc1nnn[nH]1` (configuration not stated), the IC50 turned out to be 1.94 µM in assay [1], 1.16 µM in assay [2] and 2.02 µM in assay [3].
Taken in the same sequence, the figures for `COc1ccc(C2CC(c3ccc(OCc4nnn[nH]4)c(OC)c3)=NN2)cc1` (configuration not stated) were 3.1 µM, 3.12 µM and 2.98 µM.
Consider `COc1cc(C2=NOC(c3ccccc3)C2)ccc1OCc1nnn[nH]1` (configuration not stated), for which the figures for the IC50 in assay [1], in assay [2] and in assay [3] were 12.5 µM, 6.25 µM and 6.25 µM, respectively.
`COc1cc(C2=NNC(c3ccc(Cl)cc3)C2)ccc1OCc1nnn[nH]1` (configuration not stated): the half-maximal inhibitory concentration (IC50) in assay [1] is 1.04 µM; in assay [2] it was 1.11 µM; in assay [3], 0.96 µM; in assay [4], 2.94 µM. Further, the inhibition in assay [5] worked out at 62.6%. The inhibition entry in assay [6] is “Active”.
With `COc1cc(C2=NOC(c3cccc(O)c3)C2)ccc1OCc1nnn[nH]1` (configuration not stated), the IC50 stood at 6.25 µM in assay [1], 25 µM in assay [2] and 1.56 µM in assay [3].

Broadly, the IC50 is the concentration at which inhibition is half-maximal. The inhibition is the change of the read-out against control, counted positive when it falls.
